From ChEMBL document CHEMBL1124953, “Orally effective acid prodrugs of the beta-lactamase inhibitor sulbactam” (J Med Chem, 1990)

Key:
[1] = Maximum Concentration of the compound.; assay type: ADME, organism-based; details: in vivo
Procedure, shortened: (§1)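 Male outbred CD rats (70-90 g), five per prodrug, given 10 mg/kg orally in CMC diluent. Orbital plexus blood into heparinized tubes, plasma sampled over 4 h. Plasma sulbactam quantified by synergistic agar-well bioassay: Pasteurella hemolytica (ATCC 43823) in Mueller-Hinton agar with ampicillin and triphenyltetrazolium chloride, 18 h at 37 °C. Standard curve 10-0.1 μg/mL in rat plasma, zone-size regression. AUC and Cmax from concentration-time plot.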

[2] = Area under curve (AUC) was determined; assay type: ADME; parameters: concentration or dose not given beside the values; procedure, shortened: as §1

Compound | Cmax [1] [µg/mL] | AUC [2] [µg·h/mL]
CC1(C)[C@H](C(=O)O)N2C(=O)C[C@H]2S1(=O)=O [SULBACTAM] | 0.7 | 1.4
CC1(C)[C@H](C(=O)OCOC(=O)CCCCC(=O)O)N2C(=O)C[C@H]2S1(=O)=O | 5.2 | 7.5
CC1(C)[C@H](C(=O)OCOC(=O)CCCCC(=O)OCc2ccccc2)N2C(=O)C[C@H]2S1(=O)=O | 1.6 | 2.3

The remaining lines, values ahead:

Cmax [1] [µg/mL] | AUC [2] [µg·h/mL] | Compound
3.9 | 6.2 | CC(C)(C(=O)O)C(=O)OCOC(=O)[C@@H]1N2C(=O)C[C@H]2S(=O)(=O)C1(C)C
6.2 | 8.5 | CC(C)(C)C(=O)OCOC(=O)[C@@H]1N2C(=O)C[C@H]2S(=O)(=O)C1(C)C [SULBACTAM PIVOXIL]
2 | 3.5 | CC1(C)[C@H](C(=O)OCOC(=O)CC(=O)O)N2C(=O)C[C@H]2S1(=O)=O
8.2 | 10 | CC1(C)[C@H](C(=O)OCOC(=O)CCCC(=O)O)N2C(=O)C[C@H]2S1(=O)=O
